The structures appear in SMILES notation.

Here are results for 8 compounds from ChEMBL document CHEMBL3244165, “Improved synthesis and in vitro antiviral activities of 5-cyanouridine and 5-cyano-2'-deoxyuridine” (J Med Chem, 1977).

Data set [1] relates to Vesicular stomatitis virus. In words: Antiviral activity against Vesicular stomatitis virus infected in primary rabbit kidney cells assessed as inhibition of virus-induced cytopathogenicity. It is filed as functional. Background: Cytopathic effects are the visible damage that an infection or toxin causes in cultured cells.
Data set [2] concerns Human alphaherpesvirus 1. The data set is described as follows: Antiviral activity against Herpes simplex virus 1 infected in human skin fibroblasts assessed as inhibition of virus-induced cytopathogenicity. It counts as functional.
The subject of data set [3] is Human alphaherpesvirus 1. The data set is described as follows: Antiviral activity against Herpes simplex virus 1 infected in primary rabbit kidney cells assessed as inhibition of virus-induced cytopathogenicity. It counts as functional.
Data set [4] is described as follows: Dissociation constant, pKa of the compound by spectrophotometric analysis. It is filed as physicochemical. Put shortly: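 Determined spectrophotometrically in Teorell-Stenhagen buffers.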

Consider `N#Cc1cn([C@@H]2O[C@H](CO)[C@@H](O)[C@H]2O)c(=O)[nH]c1=O`, for which the values for the ID50 (in data set [1]; in the data set on Human alphaherpesvirus 1 [2]; with Human alphaherpesvirus 1 [3]) were more than 7 ×10⁻⁴ M, more than 7 ×10⁻⁴ M and 3.7 ×10⁻⁴ M, respectively.

As for `N#Cc1cn([C@H]2C[C@H](O)[C@@H](CO)O2)c(=O)[nH]c1=O`, the pKa in data set [4] came to 6.8. The values for the ID50 in the data set on Human alphaherpesvirus 1 [2] and in the data set with Human alphaherpesvirus 1 [3] were more than 7 ×10⁻⁴ M and 1.6 ×10⁻⁴ M, respectively.

Consider `O=c1[nH]c(=O)n([C@H]2C[C@H](O)[C@@H](CO)O2)cc1Br` [BROXURIDINE], for which the ID50 in the data set with Human alphaherpesvirus 1 [2] and in the data set on Human alphaherpesvirus 1 [3] was 3.2 ×10⁻⁷ M each time.

Regarding `O=c1[nH]c(=O)n([C@H]2C[C@H](O)[C@@H](CO)O2)cc1Cl` [CHLORODEOXYURIDINE], the ID50 in the data set with Human alphaherpesvirus 1 [2] and with Human alphaherpesvirus 1 [3] was 7.6 ×10⁻⁷ M throughout.

In the case of `O=c1[nH]c(=O)n([C@H]2C[C@H](O)[C@@H](CO)O2)cc1F` [FLOXURIDINE], the values for the ID50 in the data set on Human alphaherpesvirus 1 [2] and in the data set on Human alphaherpesvirus 1 [3] were 4 ×10⁻⁷ M and 1.6 ×10⁻⁷ M, respectively.

As for `O=c1[nH]c(=O)n([C@H]2C[C@H](O)[C@@H](CO)O2)cc1I` [IDOXURIDINE], the pKa in data set [4] stood at 8.2. For the same compound, the ID50 in the data set with Human alphaherpesvirus 1 [2] and in the data set with Human alphaherpesvirus 1 [3] was 5.7 ×10⁻⁷ M throughout.

Regarding `O=c1[nH]c(=O)n([C@H]2C[C@H](O)[C@@H](CO)O2)cc1C(F)(F)F` [TRIFLURIDINE], the ID50 with Human alphaherpesvirus 1 [2] is listed as 1.3 ×10⁻⁶ M; in the data set on Human alphaherpesvirus 1 [3] it was 6.6 ×10⁻⁷ M.

Take `Nc1ncnc2c1ncn2[C@@H]1O[C@H](CO)[C@@H](O)[C@@H]1O` [VIDARABINE]: the ID50 with Human alphaherpesvirus 1 [2] is recorded as 3.7 ×10⁻⁵ M; with Human alphaherpesvirus 1 [3], 1.5 ×10⁻⁵ M.

A word on the pKa: it is the negative logarithm of the acid dissociation constant. The low end stands for a group that gives up its proton readily, the high end for a group that holds its proton tightly.
